Reference: the RNAGym collection of RNA variant scans (doi:10.1126/science.aae0568)
This sample holds only a part of the variants without activity.

B1: tRNA (parent)
chain: GUUCCGUUGGCGUAAUGGUAACGCGUCUCCCUCCUAAGGAGAAGACUGCGGGUUCGAGUCCCGUACGGAACG

Variants of: B1
Assay: yeast fitness relative to wild type (ratio to wild type); higher = fitter; tRNA-Arg(CCU), competitive growth, 37 C, YPD
In short: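 Variants of the tRNA-Arg(CCU) gene, chemically synthesised with a 3% per-site mutation rate at 69 sites, were placed at the native genomic locus in Saccharomyces cerevisiae. The pooled strains were competed in YPD at 37°C for 24 hours in six parallel replicates. Gene amplicons from the start population and from each end population were read by 100-nucleotide paired-end sequencing. Darwinian fitness relative to wild type came from changes in genotype frequencies; genotypes needed ≥ 100 starting reads, and estimates < 0.5 were set to 0.5.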

| Variant | yeast fitness |
| --- | --- |
| GUUCCGUCGGCGUAAUGGUAACGCGUCUCCCUCCUAAGGAGAAGAUUGCGCGUUCGAGUCCCGUACGGAACG [U8C C46U G51C] | ≤ 0.5 |
| GUUCCGUCGGCGUAAUGGUAACGCGUAUCCCUCCUAAGGAGAAGACAGCGGGUUCCAGUCCCGUACGGCACG [U8C C27A U47A G56C A69C] | ≤ 0.5 |
| GUUCCGUCGGCGUAAUGGUAACGCGUCUCCCUCCUAGGGAGAAGACUGCAGGUUCGAGUCCCGUACGGUACG [U8C A37G G50A A69U] | ≤ 0.5 |
| GUUCCGUCGGCGUAAUGGUAAGGCGUCUCCCUCCUAAGGAGAAGACUGCGGGUUCGAGUACCGUACGGAACG [U8C C22G C60A] | 0.609 |
| GUUCCGUCGGCGUAAUGGUAAGGCGUCUCCCUCCUAAGGAGAAGACUGUGGGUUCGAGUCCCGUACGGUACG [U8C C22G C49U A69U] | 0.573 |
| GUUCCGUCGGCGUAAUGGUAACGCGUCUCCGUCCUAAGGAGGAGACUGCGGGUUCGAGUCCCGUACGGAACG [U8C C31G A42G] | 0.624 |
| GUUCCGUCGGCGUAAUGGUAACGUGUCUCCCUCCUAAGGAGAAGACUGCGGGUUCGAGUCCCGUCCGGAACG [U8C C24U A65C] | 0.59 |
| GUUCCGUCGGCGUAAUGGUAGCGCGUCCCCCUCCUAAGGAGAAGACUGCGGGUUCGAGUCCCGUACGGAACG [U8C A21G U28C] | 0.637 |
| GUUCCGUCGGCGUAAUGGUAACGCGUCUCCUUCCUAAGGAGAAGCCCGCGGGUUCGAGUCCCGUACGGAACG [U8C C31U A45C U47C] | ≤ 0.5 |
| GUUCCGUCGGUGUAAUGGUAACGGGUCUCCCUCCUAAGGAGAAGCCUGCGGGUUCGAGUCCCGUACGGAACG [U8C C11U C24G A45C] | 0.629 |
| GUUCCGUCGGCGUAAUGGUAAAGCGUCUCCCUCCUCAGGAGAAGACUGCGGGUUGGAGUCCCGUGGGGAACG [U8C C22A A36C C55G A65G C66G] | ≤ 0.5 |
| GUUCCGUCGGCGUAAUGGUAACGCGUCUCCCUCCUUAGGAGAAGACUGCCGGUUCGAGUCCCGUACGGAACG [U8C A36U G50C] | ≤ 0.5 |
| GUUCCGUCGGCGUCAUGAUAACGCGUCUCCUUCCUAAGGAGAAGACUGCGGGUUCGAGUCCCGUACGGAACG [U8C A14C G18A C31U] | ≤ 0.5 |
| GUUCCGUCGGCGUAAUGGUAACGUGUCUCCCUCCUAAGGAGUAGACUGCGGCUUCGAGUCCCGUACGGAACG [U8C C24U A42U G52C] | ≤ 0.5 |
| GUUCCGUCGGCGUAAUGGUAACGGGUCUCCCUCCUAAGGAGAAGACUGCGGGUUCGGGUCCCGUACGGAACG [U8C C24G A57G] | ≤ 0.5 |
| GUUCCGUCGGCGUAAUGGUAUCGCGUCUCGCUCCUAAGGAGAAGACUGCGGGUUCGACUCCCGUACGGAACG [U8C A21U C30G G58C] | ≤ 0.5 |
| GUUCCGUAGGCGUAAUGGUAACGCGUCUCCCUCCCAAGGAGCAGACUGCGGGUUCGAGUCCCGUACAGAACG [U8A U35C A42C G67A] | 0.568 |
| GUUCCGUCAGCGUAAUGGUAAGGCGUCUCCCGCCUAAGGAGAAGACUGGGGGUUGGAGUCCCGUACGGAACG [U8C G9A C22G U32G C49G C55G] | ≤ 0.5 |
| GUUCCGUCAGCGUAAUGGUAACGCGUCUCCCUCCUAAGGAGGAGACUGCGGGUUCGAUUCCCGUACGGAACG [U8C G9A A42G G58U] | ≤ 0.5 |

| Variant | yeast fitness |
| --- | --- |
| GUUCCGUCGGCGUAAUGGUAACGCGUCUCCCUCCUAAGGAGAAGACUGCGGGUUCGAGUCCCGUACGGAGCG [U8C A70G] | 0.971 |
| GUUCCGUCGGCGUAAUGGUAACGCGUGUACCUCCUAAGGAGAAGACUGCGGGUUCGAGUCCCGUACGGAACG [U8C C27G C29A] | ≤ 0.5 |
| GUUCCGUCGGCGUAAUGGUAACGCGUCUCCCUCCUAAGGAGAAGACUGGGGGUUCGAGUCCCGUACGGAACG [U8C C49G] | 1.01 |
| GUUCCGUCAGCGUAAUGGUCACGCGUCUCCCUCCUAAGGAGAAGACUGCGGGUUCGAGUCCCGUACGGAUCG [U8C G9A A20C A70U] | ≤ 0.5 |
| GUUCCGUCGGCGUAAUGGUAACGCGUCUCCCUCCUAGGGAGAAGACUGCGGGUUCGAGUCCCGUACGGAACG [U8C A37G] | 0.657 |
| GUUCCGUCGGCGUAAUGGUAACGCGUCUCCCUCCUAAGGAGAAGACUGCGGGUUCGAGUCUCGUACGGAACG [U8C C61U] | 0.942 |
| GUUCCGUCGGCGUAAUGGUAACGCGUCUCCCUCCUAAGGAGAAGACUGCGGGUUCGAGUCACGUACGGAACG [U8C C61A] | 0.763 |
| GUUCCGUCGGAGUAAUGGUAACGCGUCUCCCUCCUAAGGAGAAGACUGCGGGUCCGAGUCCCGUACGGAACG [U8C C11A U54C] | ≤ 0.5 |
| GUUCCGUCGGCGUAAUGGUAACGCGUCUCCCUCCUUAGGAGAAGACUGCGGGUUCGAGUCCCGUACGGAACG [U8C A36U] | 0.647 |
| GUUCCGUCGGCGUAAUGGUAACGCGUCUCCCUCCUAAGGAGAAGACUGCGGGUUUGAAUCCCGUACGGAACG [U8C C55U G58A] | ≤ 0.5 |
| GUUCCGUCGGCGUAAUGGUAAGGCGUCUCGCUCCUAAGGAGAAGACUGCGGGUUCGAGUCCCGUACGGAACG [U8C C22G C30G] | ≤ 0.5 |
| GUUCCGUAGGCGUAAUGGUAACGCGUCUCCCUCCUAAGGAGAAGACUGCGGGAUCGAGUCCCGUACGGAACG [U8A U53A] | ≤ 0.5 |
| GUUCCGUCGGCGUAGUGGUAACGCGUCUCCCUCCUAAGGAGAAGACUGCGGGUUCGAGUCCCGUACGGAACG [U8C A15G] | 0.969 |
| GUUCCGUCGGCGUAAUGGUAACGCGUCUCCCUCCUGAGCAGAAGACUGUGGGUGCGAGUCCCGUACGGAACG [U8C A36G G39C C49U U54G] | ≤ 0.5 |
| GUUCCGUCGGCGUAAUGGUAACGCGUCUGUCUCCUAAGGAGAAGAUUACGGGUUCGAGUCCCGUACGGAACG [U8C C29G C30U C46U G48A] | ≤ 0.5 |
| GUUCCGUCGGCGUAAUGGUAACGCGUCUCCCUCCUAAGGUGAAGACUGCGGGUUCGAGUCCCGUACGGUACG [U8C A40U A69U] | 0.75 |
| GUUCCGUCGGCGUAAUGGUAACGCGUCUCCCUCCUAAGGAGAAGACUGCGGGUUUGAGUCCCGUACGGAACG [U8C C55U] | 0.754 |
| GUUCCGUCGGCGUAAUGGUAACGCGUCUCCCUCCUAAGGAGAAGACUGCGGGUUGGAGUCCCGUACGGAACG [U8C C55G] | 0.671 |
